Among the data in BindingDB's records for doi:10.1021/jm030110r (Pharmaceutical Research Institute, 2003) are IC50 values, retold here.

This experiment deals with Proto-oncogene tyrosine-protein kinase Src (Rattus norvegicus, UniProt Q9WUD9). As to the kind of experiment: Inhibition of v-Src tyrosine kinase autophosphorylation in SR3Y1 cells after 15 hr. In a few lines:
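SR-3Y1 cells exposed to drug 15 h, lysed on ice 20 min in Tris pH 7.5 RIPA-type buffer with protease inhibitors and 1 mM vanadate. Equal-protein lysates run on SDS-PAGE, blotted with anti-phosphotyrosine antibody, HRP secondary, ECL detection. IC50 = concentration halving tyrosine phosphorylation.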

Chain of Proto-oncogene tyrosine-protein kinase Src (Q9WUD9 2-536 limits assumed): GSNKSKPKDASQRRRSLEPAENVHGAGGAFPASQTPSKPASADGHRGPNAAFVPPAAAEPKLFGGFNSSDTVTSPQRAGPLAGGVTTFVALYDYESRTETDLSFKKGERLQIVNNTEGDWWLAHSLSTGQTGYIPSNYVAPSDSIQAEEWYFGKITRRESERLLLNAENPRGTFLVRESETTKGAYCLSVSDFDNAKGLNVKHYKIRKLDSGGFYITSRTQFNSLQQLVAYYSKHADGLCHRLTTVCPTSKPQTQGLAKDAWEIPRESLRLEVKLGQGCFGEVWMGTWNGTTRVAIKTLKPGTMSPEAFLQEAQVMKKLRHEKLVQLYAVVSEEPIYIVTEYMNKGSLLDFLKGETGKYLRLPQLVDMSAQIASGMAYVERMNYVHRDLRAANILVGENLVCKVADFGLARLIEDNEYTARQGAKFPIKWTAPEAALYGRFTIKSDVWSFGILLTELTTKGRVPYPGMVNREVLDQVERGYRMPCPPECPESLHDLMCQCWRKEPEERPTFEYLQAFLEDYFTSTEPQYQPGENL

Compound `C[C@@H]1C[C@H]2O[C@@H]2\C=C/C=C/C(=N\OCC(=O)N2CCN(C)CC2)Cc2c(Cl)c(O)cc(O)c2C(=O)O1` [16-Chloro-17,19-dihydroxy-4-methyl-3,7-dioxa-tricyclo[13.4.0.0*6,8*]nonadeca-1(19),9,11,15,17-pentaene-2,13-dione 13-{O-[2-(4-methyl-piperazin-1-yl)-2-oxo-ethyl]-oxime}] came in with a half-maximal inhibitory concentration (IC50) of 13 nM.
